Assay [1] concerns the target T1, Cannabinoid receptor 2 (Homo sapiens, UniProt P34972). The experiment in a line: Antagonist activity at human CB2 receptor expressed in CHOK1 cells assessed as inhibition of forskolin-stimulated cAMP level at 10 uM. In kind it is functional, cell-based. The note with it: CHO-K1. On the technique in general: Cyclic AMP is a second messenger, typically raised through Gs and lowered through Gi signalling.

Assay [2] has as its target T2, Cannabinoid receptor 1 (Homo sapiens, UniProt P21554). Nature of the assay: Antagonist activity at human CB1 receptor expressed in CHOK1 cells assessed as inhibition of forskolin-stimulated cAMP level at 10 uM. In kind it is functional, cell-based. The note with it: CHO-K1.
For assay [3], the target named is T3, G-protein coupled receptor 55 (Homo sapiens, UniProt Q9Y2T6). Nature of the assay: Agonist activity at human GPR55 transfected in CHO cells at 10 uM after 90 mins by beta-arrestin translocation assay. In kind it is cell-based. In outline:
(§1)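 CHO cells stably expressing human GPR55 (β-galactosidase fragment complementation) were seeded at 20,000 cells/well in Opti-MEM with 2% FCS for 24 h at 37°C. Compound was diluted in PBS with 10% DMSO and 0.1% BSA, screened at 10 µM and incubated 90 min at 37°C. Galacton-Star/Emerald-II/lysis buffer (1:5:19) was added for 60 min at RT, then luminescence was read. Response is relative to 1 µM LPI (100%).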

For assay [4], the target named is T1, Cannabinoid receptor 2. Nature of the assay: Displacement of [3H]-CP55,940 from human CB2 receptor transfected in CHOK1 cells. In kind it is cell-based, CHO-K1. In outline: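 CHO cells stably expressing human CB2 supplied the membranes, 1 µg protein per vial. Compounds were screened at 10 µM, and full competition curves were run where inhibition was about 50% or more. Three independent experiments in duplicate.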
Background: In a radioligand displacement assay an active substance lowers the binding of a labelled ligand.

The target in assay [5] is T2, Cannabinoid receptor 1. The experiment in a line: Displacement of [3H]-CP55,940 from human CB1 receptor transfected in CHOK1 cells. In kind it is cell-based, CHO-K1.
Assay [6] concerns the target T4, N-arachidonyl glycine receptor (Homo sapiens) (UniProt Q14330).
T4 sequence (whole entry): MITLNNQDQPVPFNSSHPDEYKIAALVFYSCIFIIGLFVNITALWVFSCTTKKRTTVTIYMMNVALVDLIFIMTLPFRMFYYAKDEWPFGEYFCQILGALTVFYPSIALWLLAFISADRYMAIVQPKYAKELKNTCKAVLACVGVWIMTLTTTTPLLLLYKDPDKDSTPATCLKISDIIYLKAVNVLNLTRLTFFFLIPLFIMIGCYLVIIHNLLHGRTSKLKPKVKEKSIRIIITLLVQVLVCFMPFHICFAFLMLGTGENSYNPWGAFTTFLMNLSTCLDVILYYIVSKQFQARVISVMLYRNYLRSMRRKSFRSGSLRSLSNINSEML
Nature of the assay: Antagonist activity at human GPR18 transfected in CHO cells assessed as delta9-THC-induced beta-arrestin recruitment at 10 uM incubated 60 mins prior to delta9-THC addition by beta-arrestin translocation assay. Set-up: scale not given: the % may be the effect or the level left. In kind it is cell-based. The method, boiled down:
(§2)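 CHO cells stably expressing human GPR18 were seeded at 20,000 cells/well for 24 h at 37°C. Compound in PBS/10% DMSO/0.1% BSA was added 60 min before the GPR18 agonist 3 at 10 µM. The supplier's detection reagent was used, and luminescence was read after 60 min at RT. Screening was at 10 µM (% inhibition); IC50 from concentration-inhibition curves. Three independent experiments in duplicate.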
For orientation: Recruitment of arrestin is a read-out of receptor activation apart from second messengers.

The target in assay [7] is T5, N-arachidonyl glycine receptor (Homo sapiens, UniProt Q14330).
T5 sequence (Q14330 whole entry): T4 sequence (whole entry)
The experiment in a line: Antagonist activity at human GPR18 transfected in CHO cells assessed as delta9-THC-induced beta-arrestin recruitment incubated 60 mins prior to delta9-THC addition by beta-arrestin translocation assay. In kind it is cell-based. The method, boiled down: as §2

The target of assay [8] is T3, G-protein coupled receptor 55. Nature of the assay: Antagonist activity at human GPR55 transfected in CHO cells assessed as inhibition of LPI-induced beta-arrestin recruitment incubated 60 mins prior to LPI addition by beta-arrestin translocation assay. In kind it is cell-based. In outline:
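CHO cells stably expressing human GPR55 were seeded at 20,000 cells/well for 24 h at 37°C. Compound in PBS/10% DMSO/0.1% BSA was added 60 min before 1 µM LPI. Galacton-Star/Emerald-II/lysis buffer (pH 8) was applied for 60 min at RT, with luminescence read-out. Screening was at 10 µM (% inhibition). IC50 was measured where inhibition exceeded 60%. Three independent experiments in duplicate.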

Assay [9] has the same target. The experiment in a line: Antagonist activity at human GPR55 expressed in HEK293 cells assessed as inhibition of LPI-induced beta-arrestin recruitment incubated 60 mins prior to LPI addition by beta-arrestin translocation assay. In kind it is cell-based. Set-up: scale not given: the % may be the effect or the level left.
The target is the same in assay [10]. The experiment in a line: Agonist activity at human GPR55 transfected in CHO cells after 90 mins by beta-arrestin translocation assay relative to LPI. In kind it is cell-based. The method, boiled down: as §1
In assay [11] the target is T1, Cannabinoid receptor 2. Nature of the assay: Agonist activity at human CB2 receptor expressed in CHOK1 cells assessed as […] of forskolin-stimulated cAMP level at 10 uM. The note with it: CHO-K1. In kind it is functional, cell-based.
Assay [12] addresses T2, Cannabinoid receptor 1. Nature of the assay: Agonist activity at human CB1 receptor expressed in CHOK1 cells assessed as […] of forskolin-stimulated cAMP level at 10 uM. In kind it is functional, cell-based. The note with it: CHO-K1.
Assay [13] deals with T3, G-protein coupled receptor 55. The experiment in a line: Antagonist activity at human GPR55 transfected in CHO cells assessed as inhibition of LPI-induced beta-arrestin recruitment incubated 60 mins prior to LPI addition by Gaddum method. In kind it is cell-based. The method, boiled down: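 In the human GPR55 CHO β-arrestin luminescence assay, full LPI concentration-response curves were run without and with 3-4 antagonist concentrations. Antagonist was preincubated 1 h, then incubated with agonist […]. KB was estimated by the Gaddum method. Three independent experiments in duplicate.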

SMILES strings stand for the structures. Calls of active or inactive are those of the source. Unless noted, the calls are words filed in the database; no cut-off is given here.

T2 sequence (P21554 whole entry): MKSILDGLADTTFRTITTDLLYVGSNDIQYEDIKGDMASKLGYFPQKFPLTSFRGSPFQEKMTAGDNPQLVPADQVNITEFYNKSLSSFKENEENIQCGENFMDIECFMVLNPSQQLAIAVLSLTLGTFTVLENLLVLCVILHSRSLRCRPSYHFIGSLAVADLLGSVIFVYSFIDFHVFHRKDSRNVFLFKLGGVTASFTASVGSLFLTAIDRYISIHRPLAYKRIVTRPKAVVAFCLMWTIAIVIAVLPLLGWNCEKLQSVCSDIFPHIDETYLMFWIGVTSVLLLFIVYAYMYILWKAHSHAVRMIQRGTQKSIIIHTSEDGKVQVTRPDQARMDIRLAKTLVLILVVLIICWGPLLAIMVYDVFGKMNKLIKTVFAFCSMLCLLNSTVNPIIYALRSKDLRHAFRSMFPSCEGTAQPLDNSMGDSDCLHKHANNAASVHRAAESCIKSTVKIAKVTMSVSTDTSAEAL
T1 sequence (P34972 whole entry): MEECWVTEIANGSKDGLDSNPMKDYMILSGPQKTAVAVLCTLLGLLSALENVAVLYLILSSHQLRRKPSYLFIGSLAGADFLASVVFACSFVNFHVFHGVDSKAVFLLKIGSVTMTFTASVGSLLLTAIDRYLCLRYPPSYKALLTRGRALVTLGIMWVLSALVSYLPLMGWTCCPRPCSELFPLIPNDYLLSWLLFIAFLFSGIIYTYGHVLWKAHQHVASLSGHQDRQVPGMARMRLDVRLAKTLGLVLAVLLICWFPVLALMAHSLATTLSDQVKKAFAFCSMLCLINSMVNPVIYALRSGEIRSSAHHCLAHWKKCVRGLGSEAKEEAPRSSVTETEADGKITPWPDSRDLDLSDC
T3 sequence (Q9Y2T6 whole entry, the tested form may be a part): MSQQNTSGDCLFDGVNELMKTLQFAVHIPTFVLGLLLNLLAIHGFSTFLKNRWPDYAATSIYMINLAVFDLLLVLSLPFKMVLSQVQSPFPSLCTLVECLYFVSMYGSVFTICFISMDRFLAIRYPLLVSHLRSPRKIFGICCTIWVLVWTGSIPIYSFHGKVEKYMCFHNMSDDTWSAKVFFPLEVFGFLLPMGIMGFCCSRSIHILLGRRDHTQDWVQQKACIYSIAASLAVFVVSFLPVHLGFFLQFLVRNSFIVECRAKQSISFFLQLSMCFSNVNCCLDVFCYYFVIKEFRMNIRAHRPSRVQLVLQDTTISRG

What is called Ki is the equilibrium dissociation constant of an inhibitor or competing ligand from its target. A word on the IC50: it is the point on the concentration scale where inhibition reaches its midpoint. Regarding `CCCCCc1cc(OC)c2cc(Cc3ccc(Br)cc3)c(=O)oc2c1`, the inhibition result on Cannabinoid receptor 2 [1] and at Cannabinoid receptor 1 [2] was “Active” each time. Further, the result in assay [3] was inactive. Further, the results for the Ki on Cannabinoid receptor 2 [4] and at Cannabinoid receptor 1 [5] were 0.578 µM and 10.2 µM, respectively. For the same compound, the Activity in assay [6] amounted to 30%. The figures for the IC50 in [7] and in [8] were above 10 µM and 3.76 µM, respectively.
Turning to `C=C(C)[C@@H]1CCC(C)=C[C@H]1c1c(O)cc(CCC)cc1O`, the Activity in assay [9] worked out at 56%.
What is called EC50 is the concentration that produces a half-maximal response. With `CCCCC/C=C\C/C=C\C/C=C\C/C=C\CCCC(=O)O[C@H](CO)COP(=O)(O)O[C@@H]1[C@H](O)[C@H](O)[C@@H](O)[C@H](O)[C@H]1O`, the EC50 in [10] is 1 µM.
In the case of `CCCCCc1cc(OC)c2cc(Cc3cccc(OC)c3)c(=O)oc2c1`, the outcome on Cannabinoid receptor 2 [11] and on Cannabinoid receptor 1 [12] was Active. The outcome in assay [3] was inactive. Also, the Kb was 16.5 µM in [13] and 7.94 pM in assay [8] (read-out: pA2 (converted)). In addition, the Activity in assay [6] amounted to 33%. In addition, the 50% inhibitory concentration (IC50) is above 10 µM in assay [7] and 3.23 µM in assay [8].
As for `CCCc1cc(O)c2c(c1)OC(C)(C)[C@@H]1CCC(C)=C[C@@H]21`, the Activity in [9] turned out to be 50%.
Turning to `CCCCCCCC(C)(C)c1cc(O)c2cc(Cc3ccccc3O)c(=O)oc2c1`, the outcome on Cannabinoid receptor 2 [11] was Active. The result in assay [3] was inactive. Moreover, the Kb in assay [13] is 0.561 µM. The IC50 in [7] was 12.5 µM. Also, in assay [8], the IC50 came to 0.113 µM and the inhibition result is “Dose-dependent effect”.
